Calls of active or inactive are those of the source. The rule behind the calls is not given here.
Assays:
[1] = tested on: L02; assay: Antiproliferative activity against human HL-7702 cells after 48 hrs by MTT assay; assay type: functional, cell-based; conditions: L02, 48 h
In short: (§1)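 MTT read-out of antiproliferative activity across cancer lines HepG-2, NCI-H460, MGC-803, A549 and MG-63 and normal liver line HL-7702. IC50 given as mean ± S.D. of three separate experiments, each run in triplicate.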

[2] = tested on: HepG2; assay: Antiproliferative activity against human HepG2 cells after 48 hrs by MTT assay; assay type: functional, cell-based; conditions: HepG2, 48 h; in short: as §1
[3] = tested on: NCI-H460; assay: Antiproliferative activity against human NCI-H460 cells after 48 hrs by MTT assay; assay type: functional, cell-based; conditions: NCI-H460, 48 h; in short: as §1
[4] = tested on: MGC-803; assay: Antiproliferative activity against human MGC803 cells after 48 hrs by MTT assay; assay type: functional, cell-based; conditions: MGC-803, 48 h; in short: as §1
[5] = tested on: A549; assay: Antiproliferative activity against human A549 cells after 48 hrs by MTT assay; assay type: functional, cell-based; conditions: A549, 48 h; in short: as §1
[6] = tested on: MG-63; assay: Antiproliferative activity against human MG63 cells after 48 hrs by MTT assay; assay type: functional, cell-based; conditions: MG-63, 48 h; in short: as §1
[7] = target: Inhibitor of NF-kappa-B kinase alpha/beta (Homo sapiens) (UniProt O14920+O15111); assay: Inhibition of IKKalpha/beta-mediated IkappaBalpha phosphorylation in human A549 cells after 24 hrs by Western blot analysis; assay type: cell-based
In short: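 A549 cells exposed to 5, 10 and 20 µM for 24 h. Western blots probed for NF-κB, p-IκBα, IκBα and p-IKKα/β, with GAPDH as internal control. Three experiments, representative blot shown.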

[8] = organism: Homo sapiens; assay: Inhibition of TNF-alpha induced activation of NF-kappaB (unknown origin) assessed as reduction in DNA binding ability at 5 to 20 uM by cell based ELISA relative to TNF-alpha alone
In short: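 ELISA-type DNA-binding assay of NF-κB in TNF-α-stimulated A549 cells treated at 5, 10 and 20 µM. Compared against untreated and TNF-α-only controls. Mean ± SD, p < 0.05, three runs.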

[9] = tested on: SK-OV-3; assay: Growth inhibition of cisplatin sensitive human SKOV3 cells after 48 hrs by MTT assay; assay type: functional, cell-based; conditions: SK-OV-3, 48 h
In short: (§2)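 MTT growth inhibition in the paired ovarian lines, cisplatin-sensitive SK-OV-3 and cisplatin-resistant SK-OV-3/CDDP. IC50 given as mean ± S.D. of three separate experiments, each in triplicate.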

[10] = Growth inhibition of cisplatin-resistant human SKOV3/DDP cells after 48 hrs by MTT assay; assay type: functional; conditions: SK-OV-3, 48 h; in short: as §2
[11] = tested on: A549; assay: Induction of apoptosis in human A549 cells assessed as early apoptotic cells at 5 uM after 24 hrs by annexin V-FITC/propidium iodide staining-based flow cytometry analysis (reference value: 1.28%); assay type: functional
In short: (§3)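 A549 cells treated at 5, 10 and 20 µM for 24 h, then harvested and stained with Annexin V-FITC and PI. Flow cytometry quadrants: Q1 necrotic, Q2 late apoptotic/necrotic, Q3 early apoptotic, Q4 living. Performed three times.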

[12] = tested on: A549; assay: Induction of apoptosis in human A549 cells assessed as late apoptotic cells at 5 uM after 24 hrs by annexin V-FITC/propidium iodide staining-based flow cytometry analysis (reference value: 2.20%); assay type: functional; in short: as §3
[13] = tested on: A549; assay: Induction of apoptosis in human A549 cells assessed as necrotic apoptotic cells at 5 uM after 24 hrs by annexin V-FITC/propidium iodide staining-based flow cytometry analysis (reference value: 0.520%); assay type: functional; in short: as §3
[14] = tested on: A549; assay: Induction of apoptosis in human A549 cells assessed as viable cells at 5 uM after 24 hrs by annexin V-FITC/propidium iodide staining-based flow cytometry analysis (reference value: 96.0%); assay type: functional; conditions: A549, 24 h, read-out: Activity; in short: as §3
[15] = tested on: A549; assay: Induction of apoptosis in human A549 cells assessed as early apoptotic cells at 10 uM after 24 hrs by annexin V-FITC/propidium iodide staining-based flow cytometry analysis (reference value: 1.28%); assay type: functional; in short: as §3
[16] = tested on: A549; assay: Induction of apoptosis in human A549 cells assessed as late apoptotic cells at 10 uM after 24 hrs by annexin V-FITC/propidium iodide staining-based flow cytometry analysis (reference value: 2.20%); assay type: functional; in short: as §3
[17] = tested on: A549; assay: Induction of apoptosis in human A549 cells assessed as viable cells at 10 uM after 24 hrs by annexin V-FITC/propidium iodide staining-based flow cytometry analysis (reference value: 96.0%); assay type: functional; conditions: A549, 24 h, read-out: Activity; in short: as §3
[18] = tested on: A549; assay: Induction of apoptosis in human A549 cells assessed as early apoptotic cells at 20 uM after 24 hrs by annexin V-FITC/propidium iodide staining-based flow cytometry analysis (reference value: 1.28%); assay type: functional; in short: as §3
[19] = tested on: A549; assay: Induction of apoptosis in human A549 cells assessed as late apoptotic cells at 20 uM after 24 hrs by annexin V-FITC/propidium iodide staining-based flow cytometry analysis (reference value: 2.20%); assay type: functional; in short: as §3
[20] = tested on: A549; assay: Induction of apoptosis in human A549 cells assessed as viable cells at 20 uM after 24 hrs by annexin V-FITC/propidium iodide staining-based flow cytometry analysis (reference value: 96.0%); assay type: functional; conditions: A549, 24 h, read-out: Activity; in short: as §3
[21] = tested on: A549; assay: Cell cycle arrest in human A549 cells assessed as accumulation at G2 phase at 5 uM after 24 hrs by propidium iodide staining based flow cytometry (reference value: 14.1%); assay type: functional
[22] = tested on: A549; assay: Cell cycle arrest in human A549 cells assessed as accumulation at S phase at 5 uM after 24 hrs by propidium iodide staining based flow cytometry (reference value: 38.76%); assay type: functional
[23] = tested on: A549; assay: Cell cycle arrest in human A549 cells assessed as accumulation at G1 phase at 10 uM after 24 hrs by propidium iodide staining based flow cytometry (reference value: 47.0%); assay type: functional
[24] = tested on: A549; assay: Cell cycle arrest in human A549 cells assessed as accumulation at G2 phase at 10 uM after 24 hrs by propidium iodide staining based flow cytometry (reference value: 14.1%); assay type: functional
[25] = tested on: A549; assay: Cell cycle arrest in human A549 cells assessed as accumulation at S phase at 10 uM after 24 hrs by propidium iodide staining based flow cytometry (reference value: 38.76%); assay type: functional
[26] = tested on: A549; assay: Cell cycle arrest in human A549 cells assessed as accumulation at G1 phase at 20 uM after 24 hrs by propidium iodide staining based flow cytometry (reference value: 47.0%); assay type: functional
[27] = tested on: A549; assay: Cell cycle arrest in human A549 cells assessed as accumulation at G2 phase at 20 uM after 24 hrs by propidium iodide staining based flow cytometry (reference value: 14.1%); assay type: functional
[28] = tested on: A549; assay: Cell cycle arrest in human A549 cells assessed as accumulation at S phase at 20 uM after 24 hrs by propidium iodide staining based flow cytometry (reference value: 38.76%); assay type: functional
[29] = tested on: A549; assay: Induction of apoptosis in human A549 cells assessed as hyper condensed nuclei at 5 to 20 uM after 24 hrs by Hoechst […] staining based fluorescence microscopic method; assay type: functional, cell-based
In short: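 After 24 h exposure at 5, 10 and 20 µM, A549 cells harvested and stained with Hoechst 33258. Nuclear morphology, including brightly stained hypercondensed nuclei, inspected against untreated control. Three experiments.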

[30] = tested on: A549; assay: Induction of ROS generation in human A549 cells at 5 to 20 uM after 24 hrs by DCFH-DA staining-based fluorescence microscopic analysis; assay type: functional, cell-based
In short: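 Intracellular ROS in A549 cells after 24 h incubation, using DCF-DA probe. Green cytoplasmic fluorescence viewed by fluorescence microscopy against untreated control. Three experiments.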

IC50 [2]: 9.11 µM
IC50 [3]: 8.28 µM
IC50 [4]: 8.73 µM
IC50 [5]: 6.25 µM
inhibition [7]: Dose-dependent effect
IC50 [9]: 9.75 µM
Compound: CCOP(=O)(OCC)C(Nc1ccc(CC(=O)NCCCCNC(=O)[C@@]2(C)CC[C@]3(C)CC[C@]4(C)C(=CC(=O)[C@@H]5[C@@]6(C)CC[C@H](OC(C)=O)C(C)(C)[C@@H]6CC[C@]54C)[C@@H]3C2)cc1)c1ccc(F)cc1 (stereo not given in full)
IC50 [1]: > 50 µM
IC50 [6]: 9.01 µM
fold change (FC) [8]: 2.3
IC50 [10]: 8.94 µM
Activity [11]: 1.96%
Activity [12]: 11.6%
Activity [13]: 0.09%
viability at 5 µM [14]: 86.4%
Activity [15]: 19.1%
Activity [16]: 22.6%
viability at 10 µM [17]: 57.9%
Activity [18]: 19.5%
Activity [19]: 39.7%
viability at 20 µM [20]: 40.3%
Activity [21]: 0%
Activity [22]: 40.09%
Activity [23]: 46.5%
Activity [24]: 9.9%
Activity [25]: 43.6%
Activity [26]: 43.02%
Activity [27]: 2.66%
Activity [28]: 54.32%
Activity [29]: Active
Activity [30]: Active

Source: ChEMBL document CHEMBL4382268, “Glycyrrhetinic acid derivatives containing aminophosphonate ester species as multidrug resistance reversers that block the NF-κB pathway and cell proliferation” (Bioorg Med Chem Lett, 2018)
